Each structure is given as a SMILES string. The source made the active and inactive calls. The calls are words filed in the database; no cut-off is given here. A value given as a limit tells only on which side of the number the result lay.

The values that follow come from ChEMBL document CHEMBL3351540, “Novel antiproliferative chimeric compounds with marked histone deacetylase inhibitory activity” (ACS Med Chem Lett, 2014).

Test [1] has as its system MCF7. Briefly: Antimigratory activity against human MCF7 cells assessed as reduction in slope values at 5 uM up to 24 hrs by real-time mode analysis. It counts as functional. Further details: scale not given: the % may be the effect or the level left. The gist of the method:
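MCF-7 cells exposed to 5 μM compound and tracked in real time as cell index versus time over 27 h. Migration was expressed as the slope of the cell index within 24 h.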

Test [2] in a line: Cell cycle arrest in human U937 cells assessed as block at G1 phase at 5 uM after 24 to 96 hrs using propidium iodide staining by FACScan flow cytometry. The settings on record: U-937.
The target of the next test is Histone deacetylase 4 (Homo sapiens, UniProt P56524). Briefly: Inhibition of human recombinant HDAC4 using (S)-[5-Acetylamino-1-(2-oxo-4-trifluorometyl-2Hchromen-7-ylcarbamoyl)pentl]carbami acid tert-Butyl Ester as substrate after 1 hr by fluorescent activity assay.
Histone deacetylase 4, sequence (P56524 whole entry): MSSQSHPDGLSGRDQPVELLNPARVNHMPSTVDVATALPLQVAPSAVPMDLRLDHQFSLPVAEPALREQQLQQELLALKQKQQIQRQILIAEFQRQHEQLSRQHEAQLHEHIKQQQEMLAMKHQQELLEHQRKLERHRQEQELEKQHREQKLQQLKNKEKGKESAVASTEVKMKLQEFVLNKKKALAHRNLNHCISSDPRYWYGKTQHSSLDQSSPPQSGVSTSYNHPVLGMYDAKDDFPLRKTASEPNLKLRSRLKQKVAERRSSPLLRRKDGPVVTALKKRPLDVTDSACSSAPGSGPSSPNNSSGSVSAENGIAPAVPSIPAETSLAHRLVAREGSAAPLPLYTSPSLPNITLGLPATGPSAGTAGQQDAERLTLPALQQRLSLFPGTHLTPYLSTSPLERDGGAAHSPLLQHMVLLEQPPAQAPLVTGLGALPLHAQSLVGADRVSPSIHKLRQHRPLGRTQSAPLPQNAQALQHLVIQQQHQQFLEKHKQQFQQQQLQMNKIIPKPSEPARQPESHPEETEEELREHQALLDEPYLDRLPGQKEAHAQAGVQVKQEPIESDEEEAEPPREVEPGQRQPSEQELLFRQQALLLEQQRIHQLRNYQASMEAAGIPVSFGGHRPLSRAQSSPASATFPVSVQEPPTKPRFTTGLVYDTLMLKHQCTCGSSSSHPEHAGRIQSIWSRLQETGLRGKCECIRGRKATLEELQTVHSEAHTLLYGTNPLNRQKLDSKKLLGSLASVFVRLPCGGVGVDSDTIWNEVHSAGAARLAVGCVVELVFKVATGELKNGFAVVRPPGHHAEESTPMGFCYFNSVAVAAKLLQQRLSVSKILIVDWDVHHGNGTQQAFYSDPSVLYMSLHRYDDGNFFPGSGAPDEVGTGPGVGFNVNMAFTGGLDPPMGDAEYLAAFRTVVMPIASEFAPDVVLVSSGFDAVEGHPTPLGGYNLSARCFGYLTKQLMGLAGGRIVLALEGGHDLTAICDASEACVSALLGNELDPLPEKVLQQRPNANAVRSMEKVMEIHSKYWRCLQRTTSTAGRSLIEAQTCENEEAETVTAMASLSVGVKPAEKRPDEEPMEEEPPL
Test [3] relates to K562. Briefly: Antiproliferative activity against human K562 cells assessed as growth inhibition after 48 hrs by trypan blue dye exclusion method. It counts as functional, cell-based. The settings on record: K562, 48 h.
Test [4] deals with T1, Protein deacetylase HDAC6 (Homo sapiens, UniProt Q9UBN7).
T1 sequence (Q9UBN7 whole entry): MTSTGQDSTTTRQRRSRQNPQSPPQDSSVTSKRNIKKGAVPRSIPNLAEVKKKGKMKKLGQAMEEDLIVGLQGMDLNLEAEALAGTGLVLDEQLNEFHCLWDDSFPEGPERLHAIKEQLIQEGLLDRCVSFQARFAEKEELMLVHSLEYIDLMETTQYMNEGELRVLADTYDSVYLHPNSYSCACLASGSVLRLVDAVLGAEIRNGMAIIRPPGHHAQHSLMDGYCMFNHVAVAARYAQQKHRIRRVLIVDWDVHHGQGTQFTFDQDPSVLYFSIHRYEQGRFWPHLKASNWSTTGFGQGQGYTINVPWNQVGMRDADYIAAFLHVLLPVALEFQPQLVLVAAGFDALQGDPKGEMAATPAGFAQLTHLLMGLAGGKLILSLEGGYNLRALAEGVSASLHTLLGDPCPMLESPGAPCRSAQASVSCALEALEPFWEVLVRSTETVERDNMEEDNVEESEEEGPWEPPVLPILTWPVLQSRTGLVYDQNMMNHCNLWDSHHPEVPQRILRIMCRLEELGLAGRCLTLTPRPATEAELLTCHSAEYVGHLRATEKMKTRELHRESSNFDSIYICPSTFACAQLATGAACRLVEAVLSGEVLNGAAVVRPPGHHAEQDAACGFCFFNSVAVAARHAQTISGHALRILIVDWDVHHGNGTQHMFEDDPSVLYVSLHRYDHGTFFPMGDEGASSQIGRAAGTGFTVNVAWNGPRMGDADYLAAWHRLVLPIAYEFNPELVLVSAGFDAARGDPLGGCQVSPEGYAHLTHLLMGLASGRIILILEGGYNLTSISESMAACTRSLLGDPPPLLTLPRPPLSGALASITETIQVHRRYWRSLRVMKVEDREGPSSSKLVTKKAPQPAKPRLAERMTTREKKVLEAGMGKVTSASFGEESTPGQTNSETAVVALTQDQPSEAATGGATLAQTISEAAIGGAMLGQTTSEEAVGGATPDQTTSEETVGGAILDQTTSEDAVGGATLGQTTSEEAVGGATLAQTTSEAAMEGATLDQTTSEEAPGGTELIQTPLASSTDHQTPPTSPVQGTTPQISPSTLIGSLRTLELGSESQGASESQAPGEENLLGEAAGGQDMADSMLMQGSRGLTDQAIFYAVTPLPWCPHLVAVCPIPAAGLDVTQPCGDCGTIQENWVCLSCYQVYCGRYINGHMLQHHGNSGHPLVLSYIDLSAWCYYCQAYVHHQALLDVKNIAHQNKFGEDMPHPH
Briefly: Inhibition of human recombinant HDAC6 using Z-MAL as substrate after 1 hr by fluorescent activity assay.

Test [5] concerns K562. Briefly: Induction of apoptosis in human K562 cells using annexin-V/PI staining by flow cytometry. Format: functional, cell-based. The gist of the method: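 K562 cells treated for 48 h; apoptosis scored by annexin V test. AC50 is the concentration inducing apoptosis in 50% of cells. Triplicate points, SD error bars.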
In general terms: Flow cytometry measures light scatter and fluorescence of single cells or particles in a stream.

In test [6] the test system is MCF7. Briefly: Cell cycle arrest in human MCF7 cells assessed as block at G2-M phase at 5 uM after 24 to 96 hrs using propidium iodide staining by FACScan flow cytometry. Format: functional, cell-based.
Test [7] has as its system K562. Briefly: Ratio of SAHA AC50 to compound AC50 for human K562 cells using annexin-V/PI staining by flow cytometry. It counts as functional.
Test [8] in a line: Cell cycle arrest in human U937 cells assessed as block at G1 phase at 5 uM after 24 to 96 hrs using propidium iodide staining by FACScan flow cytometry. The conditions noted are these: U-937. Format: functional, cell-based.
The test system of test [9] is MCF7. Briefly: Antiproliferative activity against human MCF7 cells at 5 uM after 10 hrs by real-time mode analysis. It counts as functional, cell-based. The gist of the method: (§1)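 Real-time proliferation of MCF-7 cells treated with 5 μM compound, recorded as cell index versus time over 36 h. Doubling time was calculated over the 10−18 h interval.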
In test [10] the test system is U-937. Briefly: Induction of apoptosis in human U937 cells using annexin-V/PI staining after 48 hrs by flow cytometry relative to SAHA. It counts as functional. The gist of the method:
(§2)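 U937 cells treated with 5 μM compound for 48 h, with SAHA at 5 μM as positive control. Apoptosis and necrosis measured by annexin V/PI double staining and flow cytometry. Triplicate points, SD error bars.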

For another test, the target named is Histone deacetylase 1 (Homo sapiens, UniProt Q13547). Briefly: Inhibition of human recombinant HDAC1 using modified Boc-Lys(Ac)-AMC MAL as substrate after 1 hr by fluorescent activity assay.
Histone deacetylase 1, sequence (Q13547 whole entry): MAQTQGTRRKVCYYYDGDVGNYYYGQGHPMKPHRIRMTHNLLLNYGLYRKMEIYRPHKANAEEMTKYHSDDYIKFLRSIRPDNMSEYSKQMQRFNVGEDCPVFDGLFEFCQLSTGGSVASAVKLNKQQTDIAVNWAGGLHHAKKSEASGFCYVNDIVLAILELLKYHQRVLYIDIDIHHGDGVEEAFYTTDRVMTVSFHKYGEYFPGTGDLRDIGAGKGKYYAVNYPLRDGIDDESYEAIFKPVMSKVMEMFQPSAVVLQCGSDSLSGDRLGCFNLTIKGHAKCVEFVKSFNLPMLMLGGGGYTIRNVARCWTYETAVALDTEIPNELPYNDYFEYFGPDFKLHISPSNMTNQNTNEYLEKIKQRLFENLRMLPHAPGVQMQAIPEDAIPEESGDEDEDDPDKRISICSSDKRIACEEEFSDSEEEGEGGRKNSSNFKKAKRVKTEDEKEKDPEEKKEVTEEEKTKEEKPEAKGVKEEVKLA
In test [11] the test system is MCF7. Briefly: Cell cycle arrest in human MCF7 cells assessed as block at G2 phase at 5 uM after 24 to 96 hrs using propidium iodide staining by FACScan flow cytometry.
Test [12] concerns MCF7. Briefly: Antiproliferative activity against human MCF7 cells assessed as reduction in doubling time at 5 uM after 10 to 18 hrs by real-time mode analysis. Format: functional, cell-based. In a few lines:
as §1

Test [13] concerns K562. Briefly: Cell cycle arrest in human K562 cells assessed as block at G1 phase at 40 uM after 24 hrs using propidium iodide staining by FACScan flow cytometry. Format: functional, cell-based.
The subject of test [14] is K562. Briefly: Cell cycle arrest in human K562 cells assessed as block at G2-M phase at 40 uM after 24 hrs using propidium iodide staining by FACScan flow cytometry. Format: functional, cell-based.
Test [15] has as its system U-937. Briefly: Induction of apoptosis in human U937 cells using annexin-V/PI staining after 48 hrs by flow cytometry. It counts as functional, cell-based. The gist of the method:
as §2

As usually defined, the IC50 is the concentration needed to halve the response being measured. For orientation: AC50 means the concentration at which the activity in the assay is half-maximal. With `COc1cc(/C=C/c2ccc(OC)c(NC(=O)CCCCCCC(=O)NO)c2)cc(OC)c1`, the Activity in the test with MCF7 [1] was found to be 25%. The result (in [2]; with MCF7 [6]; in [8]; in the test on MCF7 [9]; in the test on MCF7 [11]; in the test on MCF7 [12]) was Active. Further, the IC50 came to 9.8 µM at Histone deacetylase 4, 0.7 µM with K562 [3], 1.3 µM in [4] and 0.8 µM on Histone deacetylase 1. Further, the AC50 in the test with K562 [5] turned out to be 5 µM. Further, the Ratio in the test on K562 [7] is given as 2. Also, in the test on U-937 [10], the “fold change (FC)” value stood at 2.
With `O=C(CCCCCCNC(=O)c1ccc(-c2ccc(-c3cc(O)cc(O)c3)cc2)cc1)NO`, the figures for the IC50 in the test on K562 [3] and at Histone deacetylase 1 were 2.5 µM and 15.7 µM, respectively. For the same compound, the activity in the test on K562 [5] was half-maximal at 16 µM (AC50).
The matching figures for `O=C(NO)c1ccc(-c2ccc(-c3cc(O)cc(O)c3)cc2)cc1`: 20 µM, 8.9 µM and more than 50 µM.
Take `COc1cc(/C=C\c2ccc(OC)c(N)c2)cc(OC)c1`: the IC50 in the test with K562 [3] came out at 0.025 µM. For the same compound, the AC50 in the test with K562 [5] was determined as 0.25 µM.
For the compound `COc1cc(/C=C/c2ccc(OC)c(N)c2)cc(OC)c1`, the outcome in the test on K562 [13] and with K562 [14] was Active. In the test on K562 [3], the IC50 came to 2.5 µM. This compound came in with an AC50 in the test with K562 [5] of 20 µM.
In the case of `O=C(CCCCCCC(=O)Nc1ccccc1)NO` [VORINOSTAT], the result (with K562 [13]; in test [2]; with K562 [14]; in the test on U-937 [15]; in the test on MCF7 [6]; in test [8]) was Active. Besides, the outcome with MCF7 [11] and with MCF7 [12] was Active. The compound also displayed an AC50 in the test with K562 [5] of 10 µM.
In the test on K562 [5], `Oc1ccc(-c2ccc(-c3cc(O)cc(O)c3)cc2)cc1` returned an AC50 of more than 50 µM.
Consider `O=C(CCCCCNC(=O)c1ccc(-c2ccc(-c3cc(O)cc(O)c3)cc2)cc1)NO`, for which the IC50 in the test on K562 [3] was 6 µM; at Histone deacetylase 1, 0.9 µM. The compound further displayed an AC50 in the test with K562 [5] of 38 µM.
As to `COc1cc(/C=C\c2ccc(OC)c(NC(=O)CCCCCCC(=O)NO)c2)cc(OC)c1`, the outcome in the test with K562 [13] and with K562 [14] was Active. Besides, the IC50 on Histone deacetylase 4 was 7.6 µM; in the test with K562 [3] it was 7.5 µM; in test [4], 1.6 µM; at Histone deacetylase 1, 2.1 µM. Besides, the AC50 with K562 [5] is 40 µM.
